Screening data: PubChem BioAssay, The Scripps Research Institute Molecular Screening Center
The list is not random: actives were taken first. Their share in the collection is about 2.8%.
pPAFAH inh – pPAFAH (human) enzyme inhibition. AID 463082. recombinant pPAFAH, FP-rhodamine probe fluorescence polarization. inhibition, % at 3.39 µM. 330,000 tested, 1.5% active;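 active = inhibition above the mean inhibition across the screen plus 3 SD, cut at about 25% in these data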;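 note: inhibitors block binding of the rhodamine activity-based probe so polarization drops; 0% = enzyme with DMSO and 100% = wells lacking pPAFAH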
Target sequence (Q13093 whole entry, looked up): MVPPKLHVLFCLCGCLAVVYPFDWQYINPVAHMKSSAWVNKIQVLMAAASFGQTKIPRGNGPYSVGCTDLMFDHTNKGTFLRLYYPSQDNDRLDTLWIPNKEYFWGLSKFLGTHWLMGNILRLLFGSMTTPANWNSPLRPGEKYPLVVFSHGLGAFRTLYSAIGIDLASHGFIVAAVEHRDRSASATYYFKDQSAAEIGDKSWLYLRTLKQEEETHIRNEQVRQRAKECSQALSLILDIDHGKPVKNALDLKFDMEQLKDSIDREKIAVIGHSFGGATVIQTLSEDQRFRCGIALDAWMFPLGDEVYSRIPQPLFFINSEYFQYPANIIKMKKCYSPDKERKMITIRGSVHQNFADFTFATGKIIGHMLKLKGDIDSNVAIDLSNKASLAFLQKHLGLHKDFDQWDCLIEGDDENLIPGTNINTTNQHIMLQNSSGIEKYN
PAFAH1B3 FP inh – PAFAH1B3 (human) inhibition | recombinant PAFAH1B3, FP-rhodamine probe, fluorescence polarization | 340,000 tested, 0.28% active | inhibition, % at 3.39 µM | Q15102 | AID 492972;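 active = inhibition above the screen-wide average of all tested compounds plus 3 SD, cut at about 25% in these data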;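 note: 0% = enzyme with DMSO only and 100% = wells lacking PAFAH1B3 protein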
ASAP1 inh – blocks human ASAP1-stimulated Arf1 GTP hydrolysis; inhibition, % at 16.5 µM; AID 624377; 360,000 tested, 0.19% active; GDP FP detection; Q9ULH1; in the data active = inhibition above about 25%;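 note: 0% = vehicle with enzyme and substrate and 100% = no enzyme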
PAFAH2 inh – inhibitors of human PAFAH2; AID 492956; inhibition, % at 3.39 µM; recombinant PAFAH2, FP-rhodamine activity probe, fluorescence polarization; Q99487; 340,000 tested, 0.99% active;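 active = inhibition above the mean over all tested compounds plus 3 SD, cut at about 30% in these data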;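 note: inhibitors block probe labeling of enzyme so polarization drops; 0% = enzyme with DMSO and 100% = wells lacking PAFAH2 protein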
PAFAH1B2 inh – inhibitors of human PAFAH1B2 | recombinant PAFAH1B2, FP-rhodamine activity probe, fluorescence polarization | inhibition, % at 3.39 µM | 340,000 tested, 1.2% active | AID 492953;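 active = inhibition above the mean of all tested compounds plus 3 SD, cut at about 24% in these data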;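 note: 0% = enzyme with DMSO and 100% = wells lacking PAFAH1B2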
ARFGAP1 inhibitor – inhibits rat ARF GTPase activating protein 1; inhibition, % at 16.5 µM; Arfgap1-stimulated ARF1 GTP hydrolysis, GDP FP detection; 360,000 tested, 0.26% active; Q62848; AID 651572;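 active = inhibition above a per-plate limit, mean inhibition of low control wells plus 3 SD, cut at about 25% in these data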;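 note: 0% = DMSO wells with enzyme and 100% = wells lacking Arfgap1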
Target sequence (Q62848 1-136 limits assumed): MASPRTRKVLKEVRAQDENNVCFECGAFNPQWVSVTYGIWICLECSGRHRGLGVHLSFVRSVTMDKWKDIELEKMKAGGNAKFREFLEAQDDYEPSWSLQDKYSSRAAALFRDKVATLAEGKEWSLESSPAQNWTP
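System: truncated rat Arfgap1 GAP domain / Medium: HEPES-based buffer, pH 7.5 / Also added: N-terminally truncated human ARF1-GTP substrate / Incubation: enzyme reaction 120 min at 25 °C after 20 min preincubation / Measured by: FP of antibody-bound GDP Alexa 633 tracer, ex 620/em 688 nm / Replicates: singlicate, each compound tested once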
pPAFAH confirm – pPAFAH (human) inhibition, confirmed. shares compounds with pPAFAH inh. recombinant pPAFAH, FP-Rh probe fluorescence polarization. inhibition, % at 3.39 µM. 2,300 tested, 72% active. AID 463230;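 active = mean inhibition of the triplicate above the hit cutoff set for the earlier primary screen, cut at about 25% in these data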;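 note: 0% = enzyme with DMSO and 100% = wells lacking pPAFAH enzyme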
The depositor's hits bear a star; x = not tested or not shown.

SMILES	pPAFAH inh	PAFAH1B3 FP inh	ASAP1 inh	PAFAH2 inh	PAFAH1B2 inh	ARFGAP1 inhibitor	pPAFAH confirm
CCc1nc2ccc(C(=O)Nc3cccc(OCC(=O)N(C)C)c3)cn2c1N(C)Cc1ccc(OC)cc1	x	x	-5	x	x	-1	x
COc1cc(C(O)c2nc(-c3cncnc3)cs2)ccc1F (stereo unspecified)	x	x	-3	x	x	7	x
O=C(Nc1nc(-c2ccco2)c(-c2ccco2)s1)c1c(F)cccc1Cl	48*	8	8	24	0	-25	16
COc1ccccc1CNC(=O)COC(=O)CSc1ccc(C)c(C)c1	x	2	-2	1	0	21	x
NC(=O)COC(=O)c1ccc(Oc2ccccc2)cc1	1	13	-15	6	3	-9	x
O=C(NCc1cc(C(F)(F)F)cc(C(F)(F)F)c1)C1CC(c2c(Cl)cccc2Cl)=NO1 (stereo unspecified)	3	-6	13	-5	3	6	x
O=C(CSc1ccc(F)cc1)Nc1ccc(Br)cc1	-1	-2	10	3	8	1	x
CCc1nnc(NS(=O)(=O)c2ccc(NC(=O)c3ccc([N+](=O)[O-])s3)cc2)s1	x	x	-3	x	x	1	x
Oc1ccc(N2CCN(Cc3c(-c4ccccc4)nc4ccccn34)CC2)cc1	16	10	-2	8	-3	-6	x
C=CS(=O)(=O)N(C(=C)C(=O)OC)S(C)(=O)=O	x	x	1	x	x	0	x
O=c1c(-c2ccc([N+](=O)[O-])cc2)coc2c(O)c(O)ccc12	54*	17	-1	24	9	3	78*
COc1cc(CCc2ccccc2)c(C(=O)O)c(O)c1C/C=C(/C)CCC=C(C)C	72*	10	4	18	23	1	59*
O=C(Nc1nc(-c2ccco2)c(-c2ccco2)s1)c1ccc(F)cc1F	x	5	3	3	1	-3	x
COc1ccc2c(c1)cc(C(=O)N/N=C/c1c(O)c(C(=O)O)cc3ccccc13)n2C	59*	29*	19	39*	23	6	84*
CSCCC(NC(=O)c1ccccc1Cl)C(=O)NCC(c1cccs1)N(C)C (stereo unspecified)	x	5	-15	2	-4	11	x
C=CCN=C1NC(c2cccc(Cl)c2)C(C(=O)OC)=C(C)N1Cc1ccc(C(F)(F)F)cc1 (stereo unspecified)	x	x	-3	x	x	-5	x
O=C1OCCC1Sc1nc2ccccc2n1-c1ccccc1 (stereo unspecified)	21	3	4	9	3	0	x
Cc1ccc(N2CC(C(=O)Nc3nnc(SCc4ccccn4)s3)CC2=O)cc1 (stereo unspecified)	3	6	14	0	7	-6	x
COc1ccccc1/C=C/c1ccc2cccc(O)c2n1	42*	9	-6	6	-3	-13	24
O=C(/C=C/c1ccco1)NC(=S)Nc1ccccc1O	23	x	-11	x	x	4	x
CCOC(=O)c1cc(-c2ccc(F)cc2)n(CCC(=O)NC2CCN(Cc3ccccc3)CC2)c1C	40*	-2	3	9	0	-1	16
CN(C)/C=C/C(=O)/C=C/c1ccc(Cl)cc1	37*	6	2	7	6	3	4
CC(=O)Nc1ccc(S(=O)(=O)Nc2nc3ccccc3nc2Nc2ccc(N)cc2)cc1	38*	12	9	11	3	2	11
Cc1cc(C(=O)N/N=C/c2ccc([N+](=O)[O-])o2)c(C)o1	42*	8	-1	1	-1	0	7
NNC(=S)Nc1cccc(-c2n[nH]c(=S)o2)c1	39*	21	6	12	5	7	7
SMILES	pPAFAH inh	PAFAH1B3 FP inh	ASAP1 inh	PAFAH2 inh	PAFAH1B2 inh	ARFGAP1 inhibitor	pPAFAH confirm
CC(C)CNC(=O)C1(C)CCCN1Cc1ccc(OC(F)(F)F)cc1 (stereo unspecified)	x	x	8	x	x	0	x
Cc1oc2c(O)c(O)ccc2c(=O)c1-c1cnn(-c2ccccc2)c1	51*	6	4	33*	1	8	60*
CCc1ccccc1OCC(=O)Nc1cc(S(=O)(=O)N(CC)CC)ccc1N1CCOCC1	49*	-1	-14	-11	-1	-13	10
CC(c1ccco1)N(C(=O)c1ccccc1NS(=O)(=O)c1cccc([N+](=O)[O-])c1)c1ccccn1 (stereo unspecified)	4	3	x	3	6	x	x
COc1ccc(C)cc1NC(=O)CCNS(=O)(=O)c1cccc(C(F)(F)F)c1	-1	2	10	8	5	13	x
COc1ccccc1OCC(=O)N(Cc1nnc(-c2ccccc2Cl)o1)C1CC1	4	6	-1	5	-4	13	x
C=CCSC1=N/C(=C\C=C\c2ccco2)C(=O)S1	61*	13	6	33*	6	-4	18
COc1ccccc1-n1c(SCC(=O)Nc2ccccc2C)nc(O)cc1=O	81*	4	-19	2	2	-11	5
COc1ccc(-c2csc(NS(=O)(=O)c3ccc([N+](=O)[O-])cc3)n2)cc1	38*	5	2	11	2	-7	45*
CCOC(=O)C1CCCN(C(=S)Nc2ccc(S(=O)(=O)N3CCOCC3)cc2)C1 (stereo unspecified)	1	8	-5	1	5	-7	x
Cc1c(Br)c(=O)oc2c(Br)c(O)c(O)cc12	63*	47*	0	83*	51*	-3	81*
Cc1ccc(-c2cc(-c3ccco3)c(C#N)c(=O)[nH]2)cc1	35*	13	-2	23	7	3	21
OC1c2c(F)cccc2N=C2CCCCCN21 (stereo unspecified)	x	x	3	x	x	13	x
COc1ccc(C(CNC(=O)CN2C(=O)NC(C)(c3ccc4ccccc4c3)C2=O)N2CCCC2)cc1 (stereo unspecified)	x	3	0	-5	-1	-8	x
CCC1CCc2sc(C(=O)NC3CCN(Cc4ccccc4)CC3)cc2C1 (stereo unspecified)	12	3	12	5	-2	5	x
CCc1cc(=O)oc2cc(C)c(CN3CCCC3)c(O)c12	64*	-4	-22	23	2	-17	21
Cc1ccc(S(=O)(=O)N2[C@@H](c3ccc(C(C)(C)C)cc3)C(C(=O)O)=CC[C@H]2c2ccc(Cl)cc2)cc1	37*	-6	3	-2	90*	-26	54*
Nc1ccc2c(c1)-c1ccccc1S(=O)(=O)N2	65*	21	10	23	5	3	8
OCC(O)/C=N/Nc1nc(Nc2ccccc2)nc(Nc2ccccc2)n1 (stereo unspecified)	39*	0	2	1	-4	0	20
CN(C)c1nc(N/N=C/c2ccccc2O)nc(Nc2ccc(F)cc2)n1	2	7	-3	-5	4	5	x
